Measurements published in article PMC7709506 (ESMO Open, 2020).

Test: Safety and tolerability
Assay type: in vivo, human
Outline: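 Open-label multicentre phase I/IIa trial in adults with advanced or metastatic solid tumours. Part 1 used 3+3 oral capsule escalation at 50–800 mg/day to define DLT and MTD. Part 2 gave tablets. Treatment continued until progression, intolerable AE or study end, with dose decisions by a safety monitoring board. AEs of special interest were monitored. The safety population was all dosed patients, summarised by dose level.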

[1] = 30 patients treated with 400 mg/day

For `Cn1cc(-c2ccc3c(c2)ncn3-c2cc(NS(=O)(=O)C3CC3)cc(-c3ccc(F)cc3F)c2)cn1` [ODM-203], the Hyperbilirubinaemia [1] was 36.7%, the increased blood bilirubin [1] was 50.0% and the Alopecia (Grade 3–5, all doses (n=84)) was 1 (1.2) n (%). For the same molecule, the Arthralgia (Grade 3–5, all doses (n=84)) was 2 (2.4) n (%), the Asthenia (Grade 3–5, all doses (n=84)) was 2 (2.4) n (%) and the Blood bilirubin increased (Grade 3–5, all doses (n=84)) was 20 (23.8) n (%). The Conjugated bilirubin increased (Grade 3–5, all doses (n=84)) was 0 n (%), the Decreased appetite (Grade 3–5, all doses (n=84)) was 0 n (%) and the Diarrhoea (Grade 3–5, all doses (n=84)) was 5 (6.0) n (%). For the same molecule, the Dry mouth (Grade 3–5, all doses (n=84)) was 0 n (%), the Dry skin (Grade 3–5, all doses (n=84)) was 0 n (%) and the Dysgeusia (Grade 3–5, all doses (n=84)) was 0 n (%). The Epistaxis (Grade 3–5, all doses (n=84)) was 0 n (%), the Fatigue (Grade 3–5, all doses (n=84)) was 5 (6.0) n (%) and the Hyperbilirubinaemia (Grade 3–5, all doses (n=84)) was 16 (19.0) n (%). For the same molecule, the Hyperphosphataemia (Grade 3–5, all doses (n=84)) was 0 n (%), the Hypertension (Grade 3–5, all doses (n=84)) was 3 (3.6) n (%) and the Jaundice (Grade 3–5, all doses (n=84)) was 2 (2.4) n (%). For the same molecule, the Mucosal inflammation (Grade 3–5, all doses (n=84)) was 0 n (%), the Myalgia (Grade 3–5, all doses (n=84)) was 2 (2.4) n (%) and the Nasal dryness (Grade 3–5, all doses (n=84)) was 0 n (%). For the same molecule, the Nausea (Grade 3–5, all doses (n=84)) was 0 n (%), the Onycholysis (Grade 3–5, all doses (n=84)) was 1 (1.2) n (%) and the Palmar-plantar eryrthodysaestesia (Grade 3–5, all doses (n=84)) was 4 (4.8) n (%). For the same molecule, the Stomatitis (Grade 3–5, all doses (n=84)) was 3 (3.6) n (%), the Vomiting (Grade 3–5, all doses (n=84)) was 0 n (%) and the Weight decreased (Grade 3–5, all doses (n=84)) was 1 (1.2) n (%). For the same molecule, the “dose reduction due to arthralgia” value (N=84) was 2 patients, the “dose reduction due to increased blood bilirubin” value (N=84) was 2 patients and the “dose reduction due to palmar-plantar erythrodysesthesia syndrome” value (N=84) was 3 patients. The “treatment interruption due to hyperbilirubinaemia” value (N=84) was 8 patients, the “treatment interruption due to increase in blood bilirubin” value (N=84) was 16 patients and the “AE leading to death” value (Total (N=84)) was 7 (8.3) n (%). For the same molecule, the “AE leading to discontinuation” value (Total (N=84)) was 30 (35.7) n (%), the “AE leading to dose reduction” value (Total (N=84)) was 9 (10.7) n (%) and the “AE leading to treatment interruption” value (Total (N=84)) was 61 (72.6) n (%). The Alopecia (Total (N=84)) was 26 (31.0) n (%), the “Any AE” value (Total (N=84)) was 84 (100) n (%) and the Arthralgia (Total (N=84)) was 28 (33.3) n (%). For the same molecule, the Asthenia (Total (N=84)) was 25 (29.8) n (%), the Blood bilirubin increased (Total (N=84)) was 36 (42.9) n (%) and the Conjugated bilirubin increased (Total (N=84)) was 11 (13.1) n (%). For the same molecule, the Decreased appetite (Total (N=84)) was 25 (29.8) n (%), the Diarrhoea (Total (N=84)) was 42 (50.0) n (%) and the Dry mouth (Total (N=84)) was 29 (34.5) n (%). For the same molecule, the Dry skin (Total (N=84)) was 10 (11.9) n (%), the Dysgeusia (Total (N=84)) was 20 (23.8) n (%) and the Epistaxis (Total (N=84)) was 28 (33.3) n (%). For the same molecule, the Fatigue (Total (N=84)) was 23 (27.4) n (%), the Hyperbilirubinaemia (Total (N=84)) was 28 (33.3) n (%) and the Hyperphosphataemia (Total (N=84)) was 20 (23.8) n (%). For the same molecule, the Hypertension (Total (N=84)) was 14 (16.7) n (%), the Jaundice (Total (N=84)) was 27 (32.1) n (%) and the Mucosal inflammation (Total (N=84)) was 10 (11.9) n (%). The Myalgia (Total (N=84)) was 11 (13.1) n (%), the Nasal dryness (Total (N=84)) was 13 (15.5) n (%) and the Nausea (Total (N=84)) was 11 (13.1) n (%). The Onycholysis (Total (N=84)) was 11 (13.1) n (%), the Palmar-plantar eryrthodysaestesia (Total (N=84)) was 30 (35.7) n (%) and the “Related AE” value (Total (N=84)) was 82 (97.6) n (%). For the same molecule, the “Related SAEs” value (Total (N=84)) was 14 (16.7) n (%), the Stomatitis (Total (N=84)) was 34 (40.5) n (%) and the Vomiting (Total (N=84)) was 9 (10.7) n (%). The Weight decreased (Total (N=84)) was 19 (22.6) n (%), the “patients with at least one AE during treatment” value (all doses, N=84) was 84 patients and the “AE leading to death” value (capsule 100 mg (n=1)) was 0 n (%). The “AE leading to discontinuation” value (capsule 100 mg (n=1)) was 0 n (%), the “AE leading to dose reduction” value (capsule 100 mg (n=1)) was 0 n (%) and the “AE leading to treatment interruption” value (capsule 100 mg (n=1)) was 1 (100) n (%). For the same molecule, the Alopecia (capsule 100 mg (n=1)) was 0 n (%), the “Any AE” value (capsule 100 mg (n=1)) was 1 (100) n (%) and the Arthralgia (capsule 100 mg (n=1)) was 0 n (%). For the same molecule, the Asthenia (capsule 100 mg (n=1)) was 0 n (%), the Blood bilirubin increased (capsule 100 mg (n=1)) was 0 n (%) and the Conjugated bilirubin increased (capsule 100 mg (n=1)) was 0 n (%). The Decreased appetite (capsule 100 mg (n=1)) was 0 n (%), the Diarrhoea (capsule 100 mg (n=1)) was 0 n (%) and the Dry mouth (capsule 100 mg (n=1)) was 0 n (%). The Dry skin (capsule 100 mg (n=1)) was 0 n (%), the Dysgeusia (capsule 100 mg (n=1)) was 0 n (%) and the Epistaxis (capsule 100 mg (n=1)) was 0 n (%). For the same molecule, the Fatigue (capsule 100 mg (n=1)) was 0 n (%), the Hyperbilirubinaemia (capsule 100 mg (n=1)) was 0 n (%) and the Hyperphosphataemia (capsule 100 mg (n=1)) was 0 n (%). The Hypertension (capsule 100 mg (n=1)) was 0 n (%).
